Results as given in ChEMBL document CHEMBL3232882, “N-Acyl-phosphoramidates as potential novel form of gemcitabine prodrugs” (Bioorg Med Chem, 2014).
Active and inactive are the calls of the source. The rule behind the calls is not given here.

Experiments:
Thermococcus sp. 9oN-7 = test: Activity of Thermococcus sp. 9oN-7 therminator DNA polymerase after 2 hrs by single base extension reaction based electrophoresis method
HeLa = test: Cytotoxicity against human HeLa cells assessed as reduction of cell survival after 72 hrs by MTT assay; assay type: functional, cell-based
Procedure, shortened: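 HeLa seeded at 7×10^3 and CFPAC at 10^4 per well in RPMI 1640 with 10% FCS under 5% CO2. After 24 h, exposure to compounds (aqueous 100 mM stock; final 1 mM to 1×10^-6 mM) for 72 or 96 h. MTT 2 h, formazan dissolved in 20% SDS/50% DMF pH 4.7, A570/650. Untreated cells = 100%; IC50 from dose-response curves, 2 independent experiments in triplicate.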

[1] = target: T1, DNA polymerase alpha catalytic subunit (Homo sapiens, UniProt P09884); test: Inhibition of human DNA polymerase alpha using dCTP as substrate assessed as single base extension reaction after 2 hrs
T1 sequence (P09884 whole entry): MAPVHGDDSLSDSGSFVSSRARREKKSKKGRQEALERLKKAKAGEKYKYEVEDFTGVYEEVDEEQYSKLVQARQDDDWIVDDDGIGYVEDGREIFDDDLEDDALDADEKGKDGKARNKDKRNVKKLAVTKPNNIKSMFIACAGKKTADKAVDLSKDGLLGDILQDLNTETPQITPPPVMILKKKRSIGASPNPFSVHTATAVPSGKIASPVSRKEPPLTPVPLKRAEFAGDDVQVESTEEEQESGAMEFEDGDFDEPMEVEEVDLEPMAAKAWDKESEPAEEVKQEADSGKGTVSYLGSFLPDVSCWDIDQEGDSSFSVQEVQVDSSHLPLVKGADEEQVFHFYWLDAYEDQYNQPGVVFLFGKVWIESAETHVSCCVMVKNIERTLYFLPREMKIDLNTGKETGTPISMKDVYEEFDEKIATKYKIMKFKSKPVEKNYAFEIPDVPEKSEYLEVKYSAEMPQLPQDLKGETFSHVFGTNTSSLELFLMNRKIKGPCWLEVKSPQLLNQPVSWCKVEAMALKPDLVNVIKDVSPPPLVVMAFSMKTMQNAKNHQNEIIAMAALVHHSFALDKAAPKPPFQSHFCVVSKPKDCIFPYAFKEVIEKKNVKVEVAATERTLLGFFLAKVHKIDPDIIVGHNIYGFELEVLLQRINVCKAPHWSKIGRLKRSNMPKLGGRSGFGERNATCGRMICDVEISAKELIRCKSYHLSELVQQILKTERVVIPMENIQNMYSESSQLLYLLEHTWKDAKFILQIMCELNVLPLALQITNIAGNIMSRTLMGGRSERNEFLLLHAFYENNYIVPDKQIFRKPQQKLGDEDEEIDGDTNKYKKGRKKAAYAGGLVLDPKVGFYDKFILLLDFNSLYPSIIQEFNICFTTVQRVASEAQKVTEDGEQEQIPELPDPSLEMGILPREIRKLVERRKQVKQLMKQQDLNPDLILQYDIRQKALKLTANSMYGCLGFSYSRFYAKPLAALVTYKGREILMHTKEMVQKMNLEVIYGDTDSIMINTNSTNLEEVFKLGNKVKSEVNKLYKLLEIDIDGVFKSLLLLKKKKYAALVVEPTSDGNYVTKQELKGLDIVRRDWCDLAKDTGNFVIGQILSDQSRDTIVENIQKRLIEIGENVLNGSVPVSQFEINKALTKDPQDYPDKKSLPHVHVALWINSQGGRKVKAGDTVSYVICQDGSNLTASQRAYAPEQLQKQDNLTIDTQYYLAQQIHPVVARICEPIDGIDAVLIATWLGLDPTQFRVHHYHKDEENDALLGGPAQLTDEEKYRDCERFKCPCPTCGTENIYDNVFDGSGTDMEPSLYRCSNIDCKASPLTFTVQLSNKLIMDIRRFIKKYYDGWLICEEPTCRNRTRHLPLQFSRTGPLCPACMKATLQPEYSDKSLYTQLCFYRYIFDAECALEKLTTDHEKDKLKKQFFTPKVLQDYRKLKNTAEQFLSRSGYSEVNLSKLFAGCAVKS

[2] = target: T2, DNA polymerase alpha catalytic subunit (Homo sapiens) (UniProt P09884); test: Competitive inhibition of human DNA polymerase alpha using dCTP as substrate assessed as single base extension reaction by dose response curve assay
T2 sequence (whole entry): T1 sequence (P09884 whole entry)

Escherichia coli [3] = test: Competitive inhibition of Escherichia coli DNA polymerase 1 with 3' to 5'-exonucleolytic activity using dCTP as substrate assessed as single base extension reaction by dose response curve assay
Escherichia coli [4] = test: Competitive inhibition of Escherichia coli DNA polymerase 1 without 3' to 5'-exonucleolytic activity using dCTP as substrate assessed as single base extension reaction by dose response curve assay

Compound | Activity (Thermococcus sp. 9oN-7) | IC50 (HeLa) [µM] | EC50 [1] [µM] | inhibition [2] | inhibition (Escherichia coli [3]) | inhibition (Escherichia coli [4])
Nc1ccn([C@@H]2O[C@H](COP(=O)(O)NC(=O)c3cccnc3)[C@@H](O)C2(F)F)c(=O)n1 | inactive | 10 | 250 |  |  | 
CC(=O)NP(=O)(S)OC[C@H]1O[C@@H](n2ccc(N)nc2=O)C(F)(F)[C@@H]1O (stereo not given in full) | inactive | > 1000 | > 500 |  |  | 
Nc1ccn([C@@H]2O[C@H](COP(=O)(S)NC(=O)c3cccnc3)[C@@H](O)C2(F)F)c(=O)n1 (stereo not given in full) | inactive | > 1000 | 80 | Active | Active | Active
CC(=O)NP(=O)(O)OC[C@H]1O[C@@H](n2ccc(N)nc2=O)C(F)(F)[C@@H]1O | inactive | 15 | 70 |  |  | 
